Calls of active or inactive are those of the source. The rule behind the calls is not given here.
How the values were obtained:
[1] = AUC (0 to 480 min) in mouse heart at 23 umol/kg, ip administered as bolus by LC-MS analysis; type: ADME, organism-based; design: dose 23 umol/kg, time < 8 hr, route intraperitoneal; details: in vivo, 8 h
How it was run: (§1)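 Male adult mice (25 ± 5 g) given a single i.p. bolus at 23 µmol/kg. The dosing solution was 1.36 mM in 10% (v/v) DMSO, 20% (w/v) hydroxypropyl-β-cyclodextrin and 0.9% NaCl. Animals were decapitated at seven time points from 10 to 480 min. Plasma and tissues were acetonitrile-precipitated with repaglinide internal standard and analysed by LC-MS. Parameters were derived from concentration–time data, mean ± SEM (n=3).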

[2] = Metabolic stability in human plasma at 37 degreeC in presence of NADPH regenerating system measured after 2 hrs by HPLC analysis; type: ADME, cell-free
[3] = Terminal half life in mouse prostate at 23 umol/kg, ip administered as bolus by LC-MS analysis; type: ADME, organism-based, Prostate gland; details: read-out: beta t1/2
How it was run: (§2)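 Adult male mice (25 ± 5 g) given a single i.p. bolus of 23 µmol/kg, dosing solution 1.36 mM in 10% (v/v) DMSO, 20% (w/v) hydroxypropyl-β-cyclodextrin, 0.9% NaCl in water. Decapitation at time points 10–480 min; plasma, brain, liver, prostate, kidney, heart collected. Acetonitrile precipitation with repaglinide internal standard, LC-MS (ESI positive). tmax and t½β taken from concentration-time data; mean ± SEM, n=3.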

[4] = Chemical stability of the compound in Tris-HCl buffer at pH 7.4 and 37 degreeC measured after 24 hrs by HPLC method; type: physicochemical; details: pH 7.4, 24 h
How it was run: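 Incubated in isotonic Tris-HCl buffer, pH 7.4, at 37 °C for 24 h; monitored by UV-HPLC.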

[5] = target: T1, Large neutral amino acids transporter small subunit 1 (Homo sapiens, UniProt Q01650); assay: Competitive inhibition of [14C]-L-leucine uptake at LAT1 in human MCF7 cells preincubated for 5 mins followed by addition of substrate measured during 5 mins by liquid scintillation counting; type: cell-based
T1 sequence (Q01650 whole entry, the tested form may be a part): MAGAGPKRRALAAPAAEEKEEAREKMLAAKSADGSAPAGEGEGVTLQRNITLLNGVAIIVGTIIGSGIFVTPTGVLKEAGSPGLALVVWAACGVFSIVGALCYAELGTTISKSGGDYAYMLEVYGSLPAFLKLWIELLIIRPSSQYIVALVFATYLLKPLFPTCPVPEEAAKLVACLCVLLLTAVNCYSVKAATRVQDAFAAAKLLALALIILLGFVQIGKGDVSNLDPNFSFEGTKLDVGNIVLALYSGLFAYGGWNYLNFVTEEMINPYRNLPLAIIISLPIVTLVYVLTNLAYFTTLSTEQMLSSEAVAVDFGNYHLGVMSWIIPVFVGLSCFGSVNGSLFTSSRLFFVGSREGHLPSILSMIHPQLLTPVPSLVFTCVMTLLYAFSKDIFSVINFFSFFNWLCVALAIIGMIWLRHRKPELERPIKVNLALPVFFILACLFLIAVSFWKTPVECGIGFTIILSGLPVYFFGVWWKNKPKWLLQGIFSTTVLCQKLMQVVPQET

[6] = target: T2, Large neutral amino acids transporter small subunit 1 (Mus musculus, UniProt Q9Z127); assay: Drug uptake in mouse brain assessed as LAT1-mediated unidirectional transfer constant measured after perfusion; type: ADME, tissue-based; details: in vivo
T2 sequence (Q9Z127 whole entry, the tested form may be a part): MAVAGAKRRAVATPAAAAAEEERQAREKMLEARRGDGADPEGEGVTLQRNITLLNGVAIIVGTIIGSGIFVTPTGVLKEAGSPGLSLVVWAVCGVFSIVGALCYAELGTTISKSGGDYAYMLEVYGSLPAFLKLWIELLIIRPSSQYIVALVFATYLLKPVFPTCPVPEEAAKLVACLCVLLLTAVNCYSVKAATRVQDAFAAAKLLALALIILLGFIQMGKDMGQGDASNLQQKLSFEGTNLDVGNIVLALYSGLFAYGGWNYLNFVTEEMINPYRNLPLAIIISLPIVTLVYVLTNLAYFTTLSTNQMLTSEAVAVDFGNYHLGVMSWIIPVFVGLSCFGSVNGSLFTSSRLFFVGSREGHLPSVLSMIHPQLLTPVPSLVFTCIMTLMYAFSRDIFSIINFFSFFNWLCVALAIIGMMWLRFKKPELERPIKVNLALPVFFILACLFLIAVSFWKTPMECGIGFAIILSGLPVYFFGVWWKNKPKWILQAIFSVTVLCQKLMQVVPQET
How it was run: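 In situ brain perfusion in anaesthetised male mice used 100 µM compound at 37 °C, 2.5 mL/min, for 60 s, then 2 s drug-free buffer at 4 °C. Kin = Qtot/(Cpf × T); mean ± SD, n=3.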

[7] = AUC (0 to 480 min) in mouse brain at 23 umol/kg, ip administered as bolus by LC-MS analysis; type: ADME, organism-based; design: time < 8 hr, dose 23 umol/kg, route intraperitoneal; details: in vivo, 8 h; how it was run: as §1
[8] = Metabolic stability in mouse liver S9 fraction at 37 degreeC in presence of NADPH regenerating system measured after 2 hrs by HPLC analysis; type: ADME, subcellular; details: s9, 2 h
[9] = Tmax in mouse liver at 23 umol/kg, ip administered as bolus by LC-MS analysis; type: ADME, organism-based; how it was run: as §2
[10] = fCmax in mouse liver at 23 umol/kg, ip administered as bolus by LC-MS analysis; type: ADME, organism-based; details: in vivo
How it was run: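 Male mice (25 ± 5 g) dosed i.p. as a bolus at 23 µmol/kg in DMSO/hydroxypropyl-β-cyclodextrin/saline vehicle, sampled at time points 10–480 min; plasma and tissue homogenates (1:3 water) analysed by LC-MS. […] Mean ± SEM.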

[11] = Cmax in mouse kidney at 23 umol/kg, ip administered as bolus by LC-MS analysis; type: ADME, organism-based; design: dose 23 umol/kg, route intraperitoneal; details: in vivo; how it was run: as §1
[12] = AUC (0 to 480 min) in mouse plasma at 23 umol/kg, ip administered as bolus by LC-MS analysis; type: ADME, organism-based; design: dose 23 umol/kg, time < 8 hr, route intraperitoneal; details: in vivo, 8 h; how it was run: as §1
[13] = target: T2, Large neutral amino acids transporter small subunit 1; assay: Ratio of Kin for L-leucine to Kin for test compound for LAT1-mediated drug uptake in mouse brain; type: ADME, tissue-based; details: in vivo
How it was run: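 In situ brain perfusion in anaesthetised adult male mice (ketamine/xylazine i.p.) via right common carotid at 2.5 mL/min, 37 °C. Perfusate was 0.157 µM [14C]-L-leucine for 30 s or 100 µM test compound for 60 s, then 2 s drug-free buffer at 4 °C. Kin = Qtot/(Cpf × T). Mean ± SD, n=3-4.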

[14] = Tmax in mouse plasma at 23 umol/kg, ip administered as bolus by LC-MS analysis; type: ADME, organism-based; how it was run: as §2
[15] = Tmax in mouse brain at 23 umol/kg, ip administered as bolus by LC-MS analysis; type: ADME, organism-based; how it was run: as §2
[16] = Tmax in mouse kidney at 23 umol/kg, ip administered as bolus by LC-MS analysis; type: ADME, organism-based; how it was run: as §2
[17] = target: T1, Large neutral amino acids transporter small subunit 1; assay: Drug uptake in human MCF7 cells assessed as LAT1 mediated drug transport per mg of protein at 100 uM measured 5 mins after warm wash by HPLC analysis; type: ADME, cell-based; details: mcf7, 5 min
How it was run: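 MCF-7 monolayers were incubated with 100 µM compound in HBSS at 37 °C for 5 or 30 min. Cells got three washes with ice-cold or warm (37 °C) HBSS; in the warm 30 min arm they were washed after 5 min and again after 30 min. Lysates (0.1 M NaOH) were quantified by HPLC-UV against a spiked lysate standard curve and normalised to protein (Bio-Rad assay).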

[18] = Cmax in mouse brain at 23 umol/kg, ip administered as bolus by LC-MS analysis; type: ADME, organism-based; design: dose 23 umol/kg, route intraperitoneal; details: in vivo; how it was run: as §1
[19] = target: T1, Large neutral amino acids transporter small subunit 1; assay: Inhibition of LAT1 in human MCF7 cells assessed as potentiation of bestatin-induced antiproliferative activity by measuring reduction in cell viability at 100 uM measured after 72 hrs by resazurin dye-based fluorimetric analysis
How it was run: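 MCF-7 cells seeded 2 × 10^4/well on collagen-coated plates, treated one day later in growth medium with inhibitor (25 or 100 µM) plus bestatin or cisplatin (100 µM) for up to 3 days. Viability read daily by resazurin fluorescence (ex 560/em 590 nm). Viability is treated relative to untreated control. Mean ± SD, n=3.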

[20] = Cmax in mouse heart at 23 umol/kg, ip administered as bolus by LC-MS analysis; type: ADME, organism-based; design: dose 23 umol/kg, route intraperitoneal; details: in vivo; how it was run: as §1
[21] = target: T3, Large neutral amino acids transporter small subunit 2 (Homo sapiens) (UniProt Q9UHI5); assay: Competitive inhibition of [14C]-L-alanine uptake at LAT2 in human MCF7 cells at 25 uM preincubated for 5 mins followed by addition of substrate measured during 5 mins by liquid scintillation counting; type: cell-based
T3 sequence (whole entry): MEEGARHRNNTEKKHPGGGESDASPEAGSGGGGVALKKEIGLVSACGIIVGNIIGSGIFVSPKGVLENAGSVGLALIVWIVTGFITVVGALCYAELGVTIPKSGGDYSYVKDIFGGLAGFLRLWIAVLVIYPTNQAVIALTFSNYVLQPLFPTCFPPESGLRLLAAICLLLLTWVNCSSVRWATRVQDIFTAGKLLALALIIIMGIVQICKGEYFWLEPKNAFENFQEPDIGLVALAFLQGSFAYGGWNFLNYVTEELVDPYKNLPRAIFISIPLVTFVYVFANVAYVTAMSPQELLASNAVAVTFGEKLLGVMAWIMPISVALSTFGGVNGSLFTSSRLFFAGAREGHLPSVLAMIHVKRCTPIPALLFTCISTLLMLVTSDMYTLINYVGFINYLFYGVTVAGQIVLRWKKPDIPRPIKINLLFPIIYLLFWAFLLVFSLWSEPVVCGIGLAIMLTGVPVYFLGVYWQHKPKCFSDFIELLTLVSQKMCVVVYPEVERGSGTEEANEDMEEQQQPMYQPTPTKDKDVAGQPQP

- AUC [1]: 249 nmol/g/min
- Stability [2]: Stable
- half-life [3]: 12 min
- Stability [4]: Stable
- IC50 [5]: 18.2 µM
- inhibition [5]: Dose-dependent effect
- Kin [6]: 8.2 ×10⁻⁵ ml/s/g
- AUC [7]: 11 nmol/g/min
- Stability [8]: Stable
- Tmax [9]: 10 min
- fCmax [10]: 0.38 nmol/g
- Cmax [11]: 22.5 nmol/g
- AUC [12]: 795 nmol/min/mL
- Ratio [13]: 156
- Tmax [14]: 10 min
- Tmax [15]: 30 min
- Tmax [16]: 10 min
- Drug uptake [17]: 1.43 nmol/mg
- Cmax [18]: 0.2 nmol/g
- Cmax [20]: 4.9 nmol/g
- inhibition [21]: inactive
Structure (SMILES): CNC(=O)COc1ccc(-c2c(C#N)c(NC(=O)c3cccc(C[C@H](N)C(=O)O)c3)n3c(nc4ccccc43)c2C#N)cc1
- Activity [19]: 68.6%

Reference: ChEMBL document CHEMBL4425108, “A Selective and Slowly Reversible Inhibitor of l-Type Amino Acid Transporter 1 (LAT1) Potentiates Antiproliferative Drug Efficacy in Cancer Cells” (J Med Chem, 2016)
